In ChEMBL document CHEMBL1799937, “Streptothricin derivatives from Streptomyces sp. I08A 1776” (J Nat Prod, 2011):
pIC50: −log10 of the molar value. ≈ marks a conversion by molar mass, not a printed value.

Experiments:
[1] = test system: HeLa; assay: Cytotoxicity against human HeLa cells after 96 hrs by MTT assay; format: functional, cell-based
[2] = test system: Morganella morganii; assay: Antibacterial activity against multidrug-resistant Morganella morganii 07-09 after 24 hrs by broth dilution method; format: functional; conditions: 07-09, 24 h
In short: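 Mueller-Hinton broth microdilution following CLSI. Strains came from ATCC or clinical isolates. Final compound range 128 to 0.125 μg/mL by 2-fold dilution, inoculum 1 × 10^5 cfu/mL final. Incubated 24 h at 37 °C. MIC read as the lowest concentration showing no visible growth. Levofloxacin is the positive control.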

[3] = test system: Enterococcus faecalis; assay: Antibacterial activity against Enterococcus faecalis ATCC 29212 after 24 hrs by broth dilution method; format: functional; conditions: ATCC 29212, 24 h
In short: (§1)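 CLSI broth microdilution in Mueller-Hinton broth, with levofloxacin as positive control. Final inoculum was 1 × 10^5 cfu/mL. Compounds were tested at final concentrations from 128 to 0.125 μg/mL in 2-fold serial dilutions. Plates were incubated for 24 h at 37 °C. MIC was read as the lowest concentration giving no visible growth.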

[4] = test system: Escherichia coli; assay: Antibacterial activity against Escherichia coli ATCC 25922 after 24 hrs by broth dilution method; format: functional; conditions: ATCC 25922, 24 h; in short: as §1
[5] = test system: HepG2; assay: Cytotoxicity against human […] cells after 96 hrs by MTT assay; format: functional, cell-based; conditions: HepG2, 96 h
[6] = test system: Bacillus subtilis; assay: Antibacterial activity against Bacillus subtilis ATCC 6633 after 24 hrs by broth dilution method; format: functional; conditions: ATCC 6633, 24 h; in short: as §1
[7] = test system: A549; assay: Cytotoxicity against human A549 cells after 96 hrs by MTT assay; format: functional, cell-based; conditions: A549, 96 h
[8] = test system: Mycobacterium tuberculosis; assay: Antibacterial activity against Mycobacterium tuberculosis H37Rv after 14 days by broth dilution method; format: functional; conditions: 336 h
In short: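 Broth microdilution per CLSI in Middlebrook 7H9 broth. Compounds run at final 128 to 0.125 μg/mL (2-fold series) against an inoculum of 1 × 10^5 cfu/mL final. Plates incubated 14 days at 37 °C. Endpoint is the lowest concentration without visible growth. Levofloxacin is the positive control.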

[9] = test system: Pseudomonas aeruginosa; assay: Antibacterial activity against Pseudomonas aeruginosa ATCC 27853 after 24 hrs by broth dilution method; format: functional; conditions: ATCC 27853, 24 h; in short: as §1
[10] = test system: Staphylococcus aureus; assay: Antibacterial activity against Staphylococcus aureus ATCC 25923 after 24 hrs by broth dilution method; format: functional; conditions: ATCC 25923, 24 h; in short: as §1
[11] = test system: Candida albicans; assay: Antifungal activity against Candida albicans ATCC 10231 after 24 hrs by broth dilution method; format: functional; conditions: ATCC 10231, 24 h; in short: as §1
[12] = test system: Mycolicibacterium smegmatis; assay: Antibacterial activity against Mycobacterium smegmatis MC2 155 after 24 hrs by broth dilution method; format: functional; conditions: str. MC2 155, 24 h
In short: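 CLSI broth microdilution MIC. Medium: Middlebrook 7H9 broth. Serial 2-fold dilutions give final concentrations of 128 to 0.125 μg/mL. Final inoculum is 1 × 10^5 cfu/mL. Incubation is 24 h at 37 °C. MIC is the lowest concentration with no visible growth. Levofloxacin serves as positive control.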

| Compound | pIC50 [1] | MIC [2] [µg/mL] | MIC [3] [µg/mL] | MIC [4] [µg/mL] | pIC50 [5] | MIC [6] [µg/mL] | pIC50 [7] | MIC [8] [µg/mL] | MIC [9] [µg/mL] | MIC [10] [µg/mL] | MIC [11] [µg/mL] | MIC [12] [µg/mL] |
| --- | --- | --- | --- | --- | --- | --- | --- | --- | --- | --- | --- | --- |
| CC(=O)N[C@@H](CCCN)CC(=O)N[C@@H]1[C@H](O)[C@@H](O)[C@@H](COC(N)=O)O[C@H]1/N=C1\N[C@@H]2[C@H](O)CNC(=O)[C@@H]2N1 | < 5.00 | > 128 | > 128 | > 128 | < 5.00 | > 128 | < 5.00 | > 128 | > 128 | > 128 | > 128 | > 128 |
| C[C@H]1COc2c(N3CCN(C)CC3)c(F)cc3c(=O)c(C(=O)O)cn1c23.C[C@H]1COc2c(N3CCN(C)CC3)c(F)cc3c(=O)c(C(=O)O)cn1c23.O [LEVOFLOXACIN] |  | 16 | 0.5 |  |  | 0.12 |  | 0.5 | 0.25 | 0.12 | > 128 | 1 |
| NCCC[C@H](N)CC(=O)NCCC[C@H](N)CC(=O)N[C@@H]1[C@H](O)[C@@H](OC(N)=O)[C@@H](CO)O[C@H]1NC1=N[C@@H]2C(=O)NC[C@@H](O)[C@H]2N1 [STREPTOTHRICIN E] | < 5.00 | 4 (≈ 6.34 µM) | 64 (≈ 101 µM) | 16 (≈ 25.4 µM) | < 5.00 | 1 (≈ 1.59 µM) | < 5.00 | 16 (≈ 25.4 µM) | 64 (≈ 101 µM) | 4 (≈ 6.34 µM) | 1 (≈ 1.59 µM) | 4 (≈ 6.34 µM) |
| NCCC[C@H](N)CC(=O)NCCC[C@H](N)CC(=O)N[C@@H]1[C@H](O)[C@@H](O)[C@@H](COC(N)=O)O[C@H]1/N=C1\N[C@@H]2[C@H](O)CNC(=O)[C@H]2N1 | < 5.00 | > 128 | > 128 | > 128 | < 5.00 | 16 (≈ 25.4 µM) | < 5.00 | > 128 | > 128 | > 128 | 32 (≈ 50.7 µM) | 64 (≈ 101 µM) |
| CC(=O)N[C@@H](CCCNC(=O)C[C@@H](N)CCCN)CC(=O)N[C@@H]1[C@H](O)[C@@H](OC(N)=O)[C@@H](CO)O[C@H]1/N=C1\N[C@@H]2[C@H](O)CNC(=O)[C@H]2N1 | < 5.00 | > 128 | > 128 | > 128 | < 5.00 | > 128 | < 5.00 | > 128 | > 128 | > 128 | > 128 | > 128 |
| CC(=O)N[C@@H](CCCN)CC(=O)N[C@@H]1[C@H](O)[C@@H](O)[C@@H](COC(N)=O)O[C@H]1/N=C1\N[C@@H]2[C@H](O)CNC(=O)[C@H]2N1 | < 5.00 | > 128 | > 128 | > 128 | < 5.00 | > 128 | < 5.00 | > 128 | > 128 | > 128 | > 128 | > 128 |
| CC(=O)N[C@@H](CCCNC(=O)C[C@@H](N)CCCNC(=O)C[C@@H](N)CCCN)CC(=O)N[C@@H]1[C@H](O)[C@@H](OC(N)=O)[C@@H](CO)O[C@H]1NC1=N[C@@H]2C(=O)NC[C@@H](O)[C@H]2N1 | < 5.00 | > 128 | > 128 | > 128 | < 5.00 | > 128 | < 5.00 | > 128 | > 128 | > 128 | > 128 | > 128 |
| CC(=O)N[C@@H](CCCN)CC(=O)N[C@@H]1[C@H](O)[C@@H](O)[C@@H](COC(N)=O)O[C@H]1/N=C1\N[C@H]([C@H](O)CN)[C@@H](C(=O)O)N1 | < 5.00 | > 128 | > 128 | > 128 | < 5.00 | > 128 | < 5.00 | > 128 | > 128 | > 128 | > 128 | > 128 |
| CC(=O)N[C@@H](CCCN)CC(=O)N[C@@H]1[C@H](O)[C@@H](O)[C@@H](COC(N)=O)O[C@@H]1/N=C1\N[C@@H]2[C@H](O)CNC(=O)[C@H]2N1 | < 5.00 | > 128 | > 128 | > 128 | < 5.00 | > 128 | < 5.00 | > 128 | > 128 | > 128 | > 128 | > 128 |
